Reference: ChEMBL document CHEMBL2390844, “Evaluation of bioactivities of chlorokojic acid derivatives against dermatophytes couplet with cytotoxicity” (Bioorg Med Chem Lett, 2013)
In brackets after ≈: the same amount, converted by molar mass.

What was measured:
Epidermophyton floccosum [1] = assay: Antidermatophytic activity against Epidermophyton floccosum isolate after 7 days by broth microdilution method; format: functional; details: 168 h
Summary of the method: (§1)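 Broth microdilution per CLSI in RPMI 1640 with L-glutamine, no bicarbonate, buffered to pH 7.0 with 0.165 M MOPS, filter-sterilized. Test dilution series 128-0.0625 μg mL⁻¹; sterility and growth (inoculum) controls on each plate. Wells inoculated, incubated 28°C for 7 days, read visually with an inverted mirror; MIC recorded. Triplicate.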

Epidermophyton floccosum [2] = assay: Antidermatophytic activity against Epidermophyton floccosum RSKK 3027 after 7 days by broth microdilution method; format: functional; details: RSKK 3027, 168 h; summary of the method: as §1
Nannizzia gypsea [3] = assay: Antidermatophytic activity against Microsporum gypseum isolate after 7 days by broth microdilution method; format: functional; details: 168 h; summary of the method: as §1
Nannizzia gypsea [4] = assay: Antidermatophytic activity against Microsporum gypseum NCPF 580 after 7 days by broth microdilution method; format: functional; details: NCPF 580, 168 h; summary of the method: as §1
[5] = Antidermatophytic activity against Trichophyton mentagrophytes var. erinacei isolate after 7 days by broth microdilution method; format: functional; details: Arthroderma benhamiae; summary of the method: as §1
[6] = Antidermatophytic activity against Trichophyton mentagrophytes var. erinacei NCPF 375 after 7 days by broth microdilution method; format: functional; details: Arthroderma benhamiae; summary of the method: as §1
[7] = Cytotoxicity against human HeLa cells; format: cell-based; details: read-out: MNCC
Summary of the method: (§2)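 Maximum non-toxic concentration (MNTC) determined in HeLa and MRC-5 cells by a previously described method, based on cellular morphological alteration.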

[8] = Cytotoxicity against human MRC5 cells; format: cell-based; details: read-out: MNCC; summary of the method: as §2

Row | Compound | MIC (Epidermophyton floccosum [1]) [µg/mL] | MIC (Epidermophyton floccosum [2]) [µg/mL] | MIC (Nannizzia gypsea [3]) [µg/mL] | MIC (Nannizzia gypsea [4]) [µg/mL] | MIC [5] [µg/mL] | MIC [6] [µg/mL] | MNTC [7] [µg/mL] | MNTC [8] [µg/mL]
1 | CCC(C)n1ncn(-c2ccc(N3CCN(c4ccc(OCC5COC(Cn6cncn6)(c6ccc(Cl)cc6Cl)O5)cc4)CC3)cc2)c1=O (configuration not stated) [ITRACONAZOLE] | 0.25 (≈ 0.354 µM) | 0.125 (≈ 0.177 µM) | 0.25 (≈ 0.354 µM) | 0.125 (≈ 0.177 µM) | 0.5 (≈ 0.709 µM) | 0.25 (≈ 0.354 µM) |  | 
2 | O=c1cc(CCl)oc(CN2CCN(CC3CCCCC3)CC2)c1O | 8 (≈ 22.5 µM) | 4 (≈ 11.3 µM) | 8 (≈ 22.5 µM) | 4 (≈ 11.3 µM) | 8 (≈ 22.5 µM) | 4 (≈ 11.3 µM) | ≥ 256 | ≥ 512
3 | Cc1ccc(N2CCN(Cc3oc(CCl)cc(=O)c3O)CC2)cc1 | 8 (≈ 22.9 µM) | 4 (≈ 11.5 µM) | 8 (≈ 22.9 µM) | 4 (≈ 11.5 µM) | 8 (≈ 22.9 µM) | 4 (≈ 11.5 µM) | ≥ 64 | ≥ 64
4 | O=C(OCc1ccccc1)N1CCN(Cc2oc(CCl)cc(=O)c2O)CC1 | 8 (≈ 20.4 µM) | 4 (≈ 10.2 µM) | 8 (≈ 20.4 µM) | 4 (≈ 10.2 µM) | 8 (≈ 20.4 µM) | 4 (≈ 10.2 µM) | ≥ 256 | ≥ 128
5 | O=c1cc(CCl)oc(CN2CCN(Cc3cc(F)ccc3F)CC2)c1O | 8 (≈ 20.8 µM) | 4 (≈ 10.4 µM) | 8 (≈ 20.8 µM) | 4 (≈ 10.4 µM) | 8 (≈ 20.8 µM) | 4 (≈ 10.4 µM) | ≥ 256 | ≥ 256
6 | Cc1ccccc1N1CCN(Cc2oc(CCl)cc(=O)c2O)CC1 | 32 (≈ 91.7 µM) | 16 (≈ 45.9 µM) | 32 (≈ 91.7 µM) | 16 (≈ 45.9 µM) | 16 (≈ 45.9 µM) | 8 (≈ 22.9 µM) | ≥ 128 | ≥ 128
7 | COC1=CC(=O)C[C@@H](C)[C@]12Oc1c(Cl)c(OC)cc(OC)c1C2=O [GRISEOFULVIN] | 1 (≈ 2.83 µM) | 0.5 (≈ 1.42 µM) | 1 (≈ 2.83 µM) | 0.5 (≈ 1.42 µM) | 1 (≈ 2.83 µM) | 0.5 (≈ 1.42 µM) |  | 
8 | O=c1cc(CCl)oc(CN2CCN(Cc3ccccc3)CC2)c1O | 32 (≈ 91.7 µM) | 16 (≈ 45.9 µM) | 32 (≈ 91.7 µM) | 16 (≈ 45.9 µM) | 32 (≈ 91.7 µM) | 16 (≈ 45.9 µM) | ≥ 512 | ≥ 512
9 | O=c1cc(CCl)oc(CN2CCN(C3CCCCC3)CC2)c1O | 32 (≈ 93.9 µM) | 16 (≈ 46.9 µM) | 32 (≈ 93.9 µM) | 16 (≈ 46.9 µM) | 16 (≈ 46.9 µM) | 16 (≈ 46.9 µM) | ≥ 512 | ≥ 512
10 | O=c1cc(CCl)oc(CN2CCN(Cc3ccc(C(F)(F)F)cc3)CC2)c1O | 8 (≈ 19.2 µM) | 4 (≈ 9.6 µM) | 8 (≈ 19.2 µM) | 4 (≈ 9.6 µM) | 8 (≈ 19.2 µM) | 4 (≈ 9.6 µM) | ≥ 512 | ≥ 512
11 | O=c1cc(CCl)oc(CN2CCN(c3ccccc3F)CC2)c1O | 32 (≈ 90.7 µM) | 16 (≈ 45.4 µM) | 16 (≈ 45.4 µM) | 8 (≈ 22.7 µM) | 16 (≈ 45.4 µM) | 8 (≈ 22.7 µM) |  | ≥ 128
12 | O=c1cc(CCl)oc(CN2CCN(Cc3ccc(Cl)cc3)CC2)c1O | 8 (≈ 20.9 µM) | 4 (≈ 10.4 µM) | 8 (≈ 20.9 µM) | 4 (≈ 10.4 µM) | 8 (≈ 20.9 µM) | 4 (≈ 10.4 µM) | ≥ 128 | ≥ 128
13 | CC(=O)c1ccc(N2CCN(Cc3oc(CCl)cc(=O)c3O)CC2)cc1 | 16 (≈ 42.5 µM) | 16 (≈ 42.5 µM) | 16 (≈ 42.5 µM) | 16 (≈ 42.5 µM) | 16 (≈ 42.5 µM) | 16 (≈ 42.5 µM) | ≥ 512 | ≥ 512
14 | O=c1cc(CCl)oc(CN2CCN(c3ccc([N+](=O)[O-])cc3)CC2)c1O | 32 (≈ 84.3 µM) | 16 (≈ 42.1 µM) | 32 (≈ 84.3 µM) | 16 (≈ 42.1 µM) | 32 (≈ 84.3 µM) | 16 (≈ 42.1 µM) | ≥ 512 | ≥ 512
